Data from PMC11696124 (Nature Communications, 2025).
Changes are numbered by the printed parent chain.

How the values were obtained:
APOL1 G1 [1] = biological target: T1, APOL1 G1 (Homo sapiens, UniProt O14791, I384M/M228I/R255K/S342G); test: Thallium flux assay, tet-inducible HEK293 APOL1 G1; assay type: cell-based
T1 sequence (O14791 28-398 M228I/R255K/S342G/I384M): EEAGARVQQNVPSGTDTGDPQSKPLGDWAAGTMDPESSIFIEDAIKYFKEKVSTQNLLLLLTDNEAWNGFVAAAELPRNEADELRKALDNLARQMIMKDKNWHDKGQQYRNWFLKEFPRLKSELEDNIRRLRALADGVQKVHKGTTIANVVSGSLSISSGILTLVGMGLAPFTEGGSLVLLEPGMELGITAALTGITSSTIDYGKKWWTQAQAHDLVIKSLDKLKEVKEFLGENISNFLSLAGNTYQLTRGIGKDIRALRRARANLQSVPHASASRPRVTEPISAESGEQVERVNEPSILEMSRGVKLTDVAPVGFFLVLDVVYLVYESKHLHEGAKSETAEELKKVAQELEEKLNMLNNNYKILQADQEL

APOL1 G1 [2] = biological target: T1, APOL1 G1; test: HEK cell rescue; assay type: cell-based
LogD7.4 = assay type: physicochemical; details: pH 7.4
Rat Clint = assay type: in vitro ADME; details: hepatocytes
Human Clint = assay type: in vitro ADME; details: hepatocytes
Rat pharmacokinetics = details: in vivo; for bioavailability: po
APOL1 G2 [3] = biological target: T2, APOL1 G2 (Homo sapiens, UniProt O14791, DEL388-389/M228I/R255K); test: Thallium flux assay, tet-inducible HEK293 APOL1 G2; assay type: cell-based
T2 sequence (O14791 with tags, fused parts or gaps M228I/R255K/DEL388-389): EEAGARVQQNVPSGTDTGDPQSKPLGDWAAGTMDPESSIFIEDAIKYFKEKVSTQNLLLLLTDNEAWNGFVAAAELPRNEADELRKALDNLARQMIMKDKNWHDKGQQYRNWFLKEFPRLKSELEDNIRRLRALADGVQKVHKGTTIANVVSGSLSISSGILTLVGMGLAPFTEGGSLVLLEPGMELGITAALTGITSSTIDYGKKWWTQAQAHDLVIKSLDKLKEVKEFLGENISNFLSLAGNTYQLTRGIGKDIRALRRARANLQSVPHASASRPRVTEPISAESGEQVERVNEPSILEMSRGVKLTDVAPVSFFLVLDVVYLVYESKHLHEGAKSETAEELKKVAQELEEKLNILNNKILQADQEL

APOL1 G2 [4] = biological target: T3, APOL1 G2 (Homo sapiens, UniProt O14791, DEL388-389/M228I/R255K, cells depend on it); test: HEK cell rescue; assay type: cell-based; details: read-out: APOL1 G2 HEK Cell Rescue EC50; HEK293 APOL1 G2; replicates in brackets
T3 sequence (O14791 with tags, fused parts or gaps M228I/R255K/DEL388-389): T2 sequence (O14791 with tags, fused parts or gaps M228I/R255K/DEL388-389)

APOL1 G2mc mice [5] = test: Prophylactic IFNγ-induced proteinuria model in APOL1 G2 multicopy mice; assay type: in vivo, mouse; details: 30 mg/kg bid
APOL1 G2sc mice [6] = test: Therapeutic IFNγ plasmid model in APOL1 G2 single copy mice, UACR; assay type: in vivo, mouse; details: 30 mg/kg bid from day 6, vs vehicle
Outline: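 Homozygous APOL1 G2 single-copy transgenic mice of both sexes. Proteinuria was induced by a single hydrodynamic tail-vein injection of a CpG-free plasmid encoding murine IFNγ, 0.3 μg total in saline at 10% body weight, given over about 5–10 s. Mice were allocated by day-5 UACR to give matched group means (n = 12 vehicle, 11 treated). Serum IFNγ was measured by immunoassay on days 1, 5, 9 and 14.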

APOL1 G2sc mice [7] = test: Kidney histopathology and nephrin immunohistochemistry; assay type: in vivo, mouse; details: IFNγ plasmid, 30 mg/kg bid
Outline: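 FVB homozygous APOL1 G2 single-copy mice received a hydrodynamic tail-vein injection of 0.3 μg CpG-free murine IFNγ plasmid in saline (volume 10% of body weight). Groups were balanced by day-5 UACR; vehicle or test compound bid started on day 6. The left kidney was formalin-fixed and cut into 3 µm FFPE sections. Nephrin IHC used CC1 retrieval (95 °C, 64 min), antibody 1:1000 for 1 h, and DAB. AI scoring of all glomeruli in one section gave the H-score.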

APOL1 G0 [8] = biological target: T4, APOL1 G0 (Homo sapiens, UniProt O14791, M228I/R255K); test: HEK cell rescue; assay type: cell-based
T4 sequence (O14791 28-398 M228I/R255K): T1 sequence (O14791 28-398 M228I/R255K/S342G/I384M) with G315S, M357I
Outline: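 HEK293 tet-inducible APOL1 cells in DMEM with 2% tet-free FBS, seeded at 23,400 cells/well and induced with 50 ng/mL tet for 24 h alongside test compound. Dosing was a 10-point 3-fold series from 10 μM, in duplicate. MultiTox reagent was added for 30 min at 37 °C, reading viability (ex 400/em 486) and cytotoxicity (ex 485/em 535). The dead:live ratio was normalized to no-tet (100%) and tet-only (0%) controls before curve fitting.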

APOL1 G0 [9] = biological target: T4, APOL1 G0; test: Automated whole-cell patch clamp; assay type: cell-based
Outline: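 Tet-inducible HEK293 APOL1 G0 cells, induced with 15 ng/mL tet for 16–20 h. Automated whole-cell recording used extracellular NaCl and intracellular CsF, with hole resistance 1.5–2.5 MΩ and a ramp protocol. After 5 min control recording, six test compound concentrations (100 pM–1 μM) were applied for 5 min each. Peak outward current was normalized to control and fitted to a four-parameter variable-slope curve; 8 cells.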

APOL1 G1 [10] = biological target: T1, APOL1 G1; test: Automated whole-cell patch clamp; assay type: cell-based
APOL1 G2 [11] = biological target: T2, APOL1 G2; test: Automated whole-cell patch clamp; assay type: cell-based
recombinant APOL1 G0 = biological target: T5, recombinant APOL1 G0 (Homo sapiens, UniProt O14791); test: Trypanosome; assay type: cell-based
T5 sequence (O14791 28-398): T1 sequence (O14791 28-398 M228I/R255K/S342G/I384M) with I201M, K228R, G315S, M357I
Outline: (§1)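 T. b. brucei were grown in modified HMI-9, then plated at 120,000 parasites/well in phenol red/FBS-free medium with Serum Plus, test compound and recombinant APOL1. APOL1 was at a final level killing about 90% of parasites. After 16 h at 37 °C, alamarBlue was added for 2.5 h, read at ex/em 555/585, in duplicate, and fitted to dose–response curves. Experimental replicates: G0 n=1, G1 n=4, G2 n=1.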

recombinant APOL1 G1 = biological target: T6, recombinant APOL1 G1 (Homo sapiens, UniProt O14791, I384M/S342G); test: Trypanosome; assay type: cell-based
T6 sequence (O14791 28-398 S342G/I384M): T1 sequence (O14791 28-398 M228I/R255K/S342G/I384M) with I201M, K228R
Outline: as §1

recombinant APOL1 G2 = biological target: T7, recombinant APOL1 G2 (Homo sapiens, UniProt O14791, DEL388-389); test: Trypanosome; assay type: cell-based
T7 sequence (O14791 with tags, fused parts or gaps DEL388-389): T2 sequence (O14791 with tags, fused parts or gaps M228I/R255K/DEL388-389) with I201M, K228R
Outline: as §1

APOL1 G2mc mice [12] = details: 3 mg/kg tid; cited from earlier work
[13] = cited from earlier work
[14] = system: purified, recombinant APOL1; details: cited from earlier work

Compound `Cc1cc(F)cc2c(CCC(=O)N[C@H]3CCNC3=O)c(-c3ccc(F)cc3)[nH]c12` [Compound 2, 3-[5-fluoro-2-(4-fluorophenyl)-7-methyl-1H-indol-3-yl]-N-[(3S)-2-oxopyrrolidin-3-yl]propanamide] has an IC50 (APOL1 G1 [1]) of 40 nM, an EC50 (APOL1 G1 [2]) of 37 nM and a logD (LogD7.4) of 2.8. The hepatocyte CLint (Rat Clint) was 8.2 µL/min/1e6 cells, the hepatocyte CLint (Human Clint) was 15.4 µL/min/1e6 cells and the Vd (Rat pharmacokinetics) was 2.1 L/kg. It also gave a clearance (Rat pharmacokinetics) of 15 mL/min/kg, a half-life (Rat pharmacokinetics) of 4.1 h and a bioavailability (Rat pharmacokinetics) of 34%.

Work on `Cc1cc(F)cc2c(CCC(=O)N[C@@H]3C(=O)NC[C@H]3O)c(-c3ccc(F)cc3)[nH]c12` [Compound 3, 3-[5-fluoro-2-(4-fluorophenyl)-7-methyl-1H-indol-3-yl]-N-[(3S,4 R)-4-hydroxy-2-oxo-pyrrolidin-3-yl]propanamide] yielded an IC50 (APOL1 G1 [1]) of 4.2 nM, an IC50 (APOL1 G2 [3]) of 5.4 nM and an EC50 (APOL1 G1 [2]) of 3.6 nM. It also gave an EC50 (APOL1 G2 [4]) of 10 nM, a logD (LogD7.4) of 2.7 and a hepatocyte CLint (Rat Clint) of 5.1 µL/min/1e6 cells. The hepatocyte CLint (Human Clint) was 6.3 µL/min/1e6 cells, the Vd (Rat pharmacokinetics) was 1.4 L/kg and the clearance (Rat pharmacokinetics) was 6 mL/min/kg. For the same compound, the half-life (Rat pharmacokinetics) was 4.2 h, the bioavailability (Rat pharmacokinetics) was 28% and the “APOL1-mediated proteinuria, prophylactic treatment” value (APOL1 G2mc mice [5]) was “able to prevent APOL1-mediated proteinuria”. For the same compound, the “Percent reduction in UACR AUC Day 6-14” value (APOL1 G2sc mice [6]) was 97%, the “microscopic evaluation of kidney tissues” value (APOL1 G2sc mice [7]) was “no microscopic abnormalities or nephrin loss were noted” and the “nephrin H-scores versus no IFNγ control” value (APOL1 G2sc mice [7]) was “comparable”.

Compound `O=C(CCc1c(-c2ccc(F)cc2)[nH]c2c(F)cc(F)cc12)N[C@@H]1C(=O)NC[C@H]1O` [VX-147, 3-[5,7-difluoro-2-(4-fluorophenyl)-1H-indol-3-yl]-N-[(3S,4 R)-4-hydroxy-2-oxo-pyrrolidin-3-yl] propanamide] has an IC50 (APOL1 G1 [1]) of 2 nM, an IC50 (APOL1 G2 [3]) of 1.2 nM and an EC50 (APOL1 G0 [8]) of 4.3 nM. For the same compound, the EC50 (APOL1 G1 [2]) was 2 nM, the EC50 (APOL1 G2 [4]) was 2.2 nM and the IC50 (APOL1 G0 [9]) was 2.3 nM. It also gave an IC50 (APOL1 G1 [10]) of 1.3 nM, an IC50 (APOL1 G2 [11]) of 1.1 nM and an EC50 (recombinant APOL1 G0) of 2 nM. The EC50 (recombinant APOL1 G1) was 2.1 nM, the EC50 (recombinant APOL1 G2) was 1.2 nM and the logD (LogD7.4) was 2.7. The hepatocyte CLint (Rat Clint) was 4.7 µL/min/1e6 cells, the hepatocyte CLint (Human Clint) was < 2.5 µL/min/1e6 cells and the Vd (Rat pharmacokinetics) was 0.9 L/kg. It also gave a clearance (Rat pharmacokinetics) of 4.8 mL/min/kg, a half-life (Rat pharmacokinetics) of 2.5 h and a bioavailability (Rat pharmacokinetics) of 57%. The “APOL1-dependent proteinuria, prophylactic treatment” value (APOL1 G2mc mice [12]) was “reduced APOL1-dependent proteinuria”, the reduction in proteinuria ([13]; 13-week clinical trial, patients with two APOL1 risk alleles and proteinuric non-diabetic kidney disease) was 47.6% and the glomerular filtration rate ([13]; 13-week study in 16 individuals) was “stable”. For the same compound, the “binding to purified, recombinant APOL1” value [14] was “bind directly”.
